Results gathered from unrelated publications.
Protocols differ between the studies behind these lines.
Effect on: metabolic stability
Host: human
Matrix: liver microsomes

For `CCCCCCOc1ccc2c(=O)c3c([nH]c2c1)CCCC3`, the microsomal CLint was 92.2 µL/min/mg (1 µM; pH 7.4).
`C[C@H]1[C@@H](C(=O)NCc2nc(-c3ccc(C#N)cc3)cs2)CCCN1C(=O)[C@H]1CCC(=O)O1` has a microsomal CLint of 8 µL/min/mg (0.5 µM).
With `CCOc1ccc(Nc2c3c(nc4ccccc24)CCC3)cc1` the microsomal CLint was 37 µL/min/mg (0.5 µM).
`COCC(=O)N1CCC[C@H](C(=O)NCc2nc(-c3ccc(C(F)(F)F)cc3)cs2)C1` has a microsomal CLint of 37 µL/min/mg (0.5 µM).
For `O=C1NC2(CCS(=O)(=O)CC2)C(=O)N1c1ccc(F)c(C(F)(F)F)c1`, the microsomal CLint was less than 7 µL/min/mg.
`CC(C)N(c1ccc(C#N)cc1)c1ccc(NC(=O)CN(C)c2ccccc2N2CCCC2=O)cn1` gave a microsomal CLint of 309 µL/min/mg.
The microsomal CLint of `O=C1NC(CF)(CF)C(=O)N1c1ccc(F)c(C(F)(F)F)c1` is reported as less than 7 µL/min/mg.
The microsomal CLint of `Cc1ccc(N(C)c2ccc(NC(=O)CN(C)c3ccccc3N3CCCC3=O)cc2)cc1` is reported as 347 µL/min/mg.
With `COc1cc(NC(=O)Cn2ccc3ccc(-c4cnn(C)c4)cc32)cc(OC)c1OC` the microsomal CLint was 62 µL/min/mg.
With `Cc1[nH]c(C)c(S(=O)(=O)Nc2ccc(C(F)(F)F)c(Cl)c2Cl)c1C(=O)N1CCC(F)(F)C1` the microsomal CLint was 7.4 µL/min/mg.
`O=c1c2c([nH]c3cccc(Oc4ccc(OC(F)(F)F)cc4)c13)CCCC2` has a microsomal CLint of 109 µL/min/mg (1 µM; pH 7.4).
With `CCOc1ccc(-c2csc(CNC(=O)[C@H]3CCCN(C(=O)COC)C3)n2)cc1` the microsomal CLint was 24 µL/min/mg (0.5 µM).
The microsomal CLint of `CC1(C)NC(=O)N(c2ccc(F)c(S(C)(=O)=O)c2)C1=O` is reported as less than 7 µL/min/mg.
`CCN(CC)CCNC(=O)c1c(C)[nH]c(/C=C2\C(=O)Nc3ccc(F)cc32)c1C` gave a microsomal CLint of 25.6 µL/min/mg (1 µM; pH 7.4).
`O=C(N1CCCCC1)C12CC(c3ccccc3)(C1)C2` gave a microsomal CLint of 24 µL/min/mg (2 µM; pH 7.4).
For `Cc1ccc(N(c2ccc(NC(=O)CN(C)c3ccccc3N3CCCC3=O)cn2)C(C)C)cc1`, the microsomal CLint was 270 µL/min/mg.
With `O=c1c2c([nH]c3cc(Nc4ccc(OC(F)(F)F)cc4)ccc13)CCCC2` the microsomal CLint was 67 µL/min/mg (1 µM; pH 7.4).
`Cc1ccc(Nc2cnnc3ccc(-c4ccc(N5CCN(C)CC5)cc4)cc23)cn1` has a microsomal CLint of 36 µL/min/mg.
For `Cc1cc(N2C(=O)NC(C)(C)C2=O)cc(C(F)(F)F)n1`, the microsomal CLint was less than 7 µL/min/mg.
The microsomal CLint of `O=C(NCc1nc(-c2ccccc2)cs1)[C@H]1CCCN(C(=O)[C@H]2CCCO2)C1` is reported as 35 µL/min/mg (0.5 µM).
`O=c1c2ccc(Oc3ccc(OC(F)(F)F)cc3)cc2[nH]c2ccc(F)c(Cl)c12` gave a microsomal CLint of 7.54 µL/min/mg (1 µM; pH 7.4).
`N#Cc1ccc(-c2csc(CNC(=O)[C@H]3CCCN(C(=O)N4CCCO4)C3)n2)cc1` has a microsomal CLint of 112 µL/min/mg (0.5 µM).
`CN1CCN(c2ccc(-c3ccc4nncc(Nc5ccc(OC(F)(F)F)cc5)c4c3)cc2)CC1` gave a microsomal CLint of 30 µL/min/mg.
`O=c1c2ccccc2[nH]c2cc(Oc3ccc(OC(F)(F)F)cc3)ccc12` gave a microsomal CLint of 20.9 µL/min/mg (1 µM; pH 7.4).
The microsomal CLint of `CC(C)NCCOCC(=O)N1CCC[C@H](C(=O)NCc2nc(-c3ccc(C(F)(F)F)cc3)cs2)C1` is reported as 13 µL/min/mg (0.5 µM).
The microsomal CLint of `CN(CC(=O)Nc1ccc(N(C)c2ccc(Cl)c(F)c2)cc1)c1ccccc1N1CCCC1=O` is reported as 218 µL/min/mg.
`Cc1cc2c(C(=O)O)cccc2n1-c1nc2c(c(NCc3ccccc3)n1)CCCN2` gave a microsomal CLint of 9.07 µL/min/mg (1 µM; pH 7.4).
`COc1ccc(Cn2cc(CO[C@@H]3O[C@H]4[C@H](OC[C@H]4O)[C@H]3O)nn2)cc1` gave a microsomal CLint of less than 14.4 µL/min/mg.
With `CC1(C)NC(=O)N(c2cccc(C(F)(F)F)n2)C1=O` the microsomal CLint was less than 7 µL/min/mg.
For `O=c1c2ccc(Oc3ccccc3OC(F)(F)F)cc2[nH]c2cc(Cl)cc(F)c12`, the microsomal CLint was 20.3 µL/min/mg (1 µM; pH 7.4).
The microsomal CLint of `CC1(C)NC(=O)N(c2ccc(F)c(OC(F)(F)F)c2)C1=O` is reported as less than 7 µL/min/mg.
`CNc1ccc(C(N)=O)cn1` gave a microsomal CLint of less than 3 µL/min/mg (1 µM; pH 7.4).
For `CONC(=O)N1CCC[C@H](C(=O)NCc2nc(-c3ccccc3)cs2)C1`, the microsomal CLint was 7.3 µL/min/mg (0.5 µM).
With `Cc1ccc(N(C)c2ccc(NC(=O)CN(C)c3ccccc3N3CCCC3=O)cn2)cc1` the microsomal CLint was 216 µL/min/mg.
The microsomal CLint of `CC1(C)NC(=O)N(c2ccc(F)c(F)c2)C1=O` is reported as less than 7 µL/min/mg.
`O=c1c2ccc(Oc3cccc(OC(F)(F)F)c3)cc2[nH]c2cc(Cl)cc(F)c12` has a microsomal CLint of 2.96 µL/min/mg (1 µM; pH 7.4).
`CC(C)N(c1ccc(Cl)c(F)c1)c1ccc(NC(=O)CN(C)c2ccccc2N2CCCC2=O)cn1` has a microsomal CLint of 287 µL/min/mg.
For `CCOCC(=O)N1CCC[C@H](C(=O)NCc2nc(-c3ccc(-n4cccn4)cc3)cs2)C1`, the microsomal CLint was 64 µL/min/mg (0.5 µM).
For `C#C[C@]1(OC(C)=O)CC[C@H]2[C@@H]3CCC4=CC(=NO)CC[C@@H]4[C@H]3CC[C@@]21CC` (mixture of isomers), the microsomal CLint was 70.1 µL/min/mg.
`O=c1c2ccc(OCc3cccc(OC(F)(F)F)c3)cc2[nH]c2cc(F)cc(Cl)c12` has a microsomal CLint of 22.5 µL/min/mg (1 µM; pH 7.4).
`Cc1ccc(C(C)(C)c2ccc(NC(=O)CN(C)c3ccccc3N3CCCC3=O)cc2)cc1` gave a microsomal CLint of 263 µL/min/mg.
